ChEMBL document CHEMBL1121486, “Synthesis of nitrosourea derivatives of pyridine and piperidine as potential anticancer agents” (1980)

What was measured:
Settings in all cases: route intraperitoneal
[1] = tested on: L1210; experiment: Compound tested for activity against mouse leukemia L1210 tumor (Intraperitoneally implanted) after single ip injection on day 1 at optimal dose of 100 mg/kg (Dose range 256-16); assay type: functional
In short: (§1)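 L1210 leukaemia implanted intraperitoneally in mice. Compound given over a dose range (mg/kg); optimum dose selected. Survivors for toxicity recorded day 5 post-injection. Measures: T – C body weight difference (g), % T/C, and cures, defined as 30-day survivors.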

[2] = tested on: L1210; experiment: Effect of compound on mouse leukemia L1210 tumor (Intraperitoneally implanted) after single dose injected intraperitoneally on day 1 recorded as animal weight difference of the treated and the control (T-C) at OD of 100 mg/kg; assay type: functional; in short: as §1
[3] = tested on: L1210; experiment: The effect of compound on mouse leukemia L1210 tumor (Intraperitoneally implanted)after single dose injected intraperitoneally on day 1 […] at OD of 100 mg/kg; assay type: functional
[4] = tested on: L1210; experiment: Compound tested for toxicity against mouse leukemia L1210 tumor (Intraperitoneally implanted) after single ip injection on day 1 at optimal dose (OD) of 100 mg/kg on the 5th day after the injection of the compound; (6/6); assay type: functional
[5] = tested on: L1210; experiment: Compound tested for activity against mouse leukemia L1210 tumor (Intraperitoneally implanted) after single ip injection on day 1 at optimal dose of 100 mg/kg (Dose range 400-12.5); assay type: functional; in short: as §1
[6] = tested on: L1210; experiment: Compound tested for toxicity against mouse leukemia L1210 tumor (Intraperitoneally implanted) after single ip injection on day 1 at optimal dose (OD) of 12.5 mg/kg on the 5th day after the injection of the compound; (5/5)

SMILES	Optimal dose [1] [mg/kg]	T-C [2] [g]	T/C [3] [%]	Survival [4]	Optimal dose [5] [mg/kg]	Survival [6]
CCN1CCCC(NC(=O)N(CCCl)N=O)C1.O=C(O)/C=C\C(=O)O (configuration not stated)	128	-5.9	235	6	–	–
O=C(O)/C=C\C(=O)O.O=NN(CCCl)C(=O)Nc1cccnc1	–	-7	126	–	12.5	5
CCCCN1CCC(NC(=O)N(CCCl)N=O)CC1.O=C(O)/C=C\C(=O)O	64	-3.9	197	6	–	–
